Assay outcomes from PubChem.
EBV gp42 inh = inhibitors of Epstein-Barr virus glycoprotein 42; Q1HVG2; Fluorescence polarization binding assay, mP read-out; inhibition, % (tested at 21.74 µM); 0.42% of 220,000 active; in the data active means inhibition above about 50%
Target sequence (Q1HVG2 whole entry, looked up): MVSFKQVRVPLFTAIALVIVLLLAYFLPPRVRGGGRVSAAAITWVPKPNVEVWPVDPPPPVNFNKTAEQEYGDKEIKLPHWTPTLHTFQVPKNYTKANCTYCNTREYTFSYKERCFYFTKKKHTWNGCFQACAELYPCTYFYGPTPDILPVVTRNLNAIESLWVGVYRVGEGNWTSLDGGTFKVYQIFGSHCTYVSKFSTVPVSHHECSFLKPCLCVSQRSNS
NS3 helicase inh = blocks Hepatitis C virus NS3 helicase unwinding | NS3 helicase DNA unwinding, Cy5 molecular beacon fluorescence | 0.56% of 290,000 active | inhibition, % at 10.9 µM;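 active means inhibition above the mean of all tested compounds plus 3 SD, set per campaign, cut at about 35% in these data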;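 further: 0% = DMSO wells and 100% = thioflavine S control wells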
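Test system: hepatitis C virus NS3 helicase domain fragment enzyme. Also added: annealed dual-labelled DNA beacon duplex, ATP-started. Timing: 60 min unwinding reaction at 25 °C after ATP addition. Technique: Cy5 fluorescence. Measure: % inhibition of unwinding.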
HCV core dimer = blocks dimerization of HCV core protein; inhibition, % at 5 µM; AID 1899; TR-FRET GST/Flag-core106 dimerization, 1536-well; 0.33% of 300,000 active;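 active means inhibition above the mean of all tested compounds plus 3 SD, set per screening campaign, cut at about 45% in these data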
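assay system = GST-tagged and Flag-tagged HCV core protein residues 1-106 | controls = unlabelled core106 and no-GST-core106 wells | incubation = compound-protein-antibody incubation 4 h at 22.5 °C | probe or stimulus = Eu donor and XL665 acceptor anti-tag antibodies | read-out = % inhibition based on acceptor/donor emission ratio | signal = TR-FRET 671 and 617 nm emission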
EBNA-1 inhibitor = blocks EBNA-1 binding to DNA; 0.34% of 300,000 active; AID 1950; EBNA-1 DNA binding, fluorescence polarization; inhibition, % at 14.8 µM; in the data active means inhibition above about 28%
ZTA DNA inh = blocks Epstein-Barr virus ZTA, an EBNA-1 counter-screen; P03206; ZTA-DNA binding, fluorescence polarization; inhibition, % at 11 µM; 0.15% of 320,000 active; in the data active means inhibition above about 33%
Target sequence (P03206 whole entry, looked up): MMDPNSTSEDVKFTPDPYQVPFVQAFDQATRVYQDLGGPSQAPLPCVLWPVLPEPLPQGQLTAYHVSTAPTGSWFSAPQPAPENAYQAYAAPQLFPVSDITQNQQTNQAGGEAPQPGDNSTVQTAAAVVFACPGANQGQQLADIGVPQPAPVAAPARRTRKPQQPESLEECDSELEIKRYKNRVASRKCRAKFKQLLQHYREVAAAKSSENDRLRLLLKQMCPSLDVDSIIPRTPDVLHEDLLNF
MEX-5 binding = C. elegans MEX-5 TCR-2 RNA binding activity; 0.38% of 300,000 active; Q9XUB2; activity score (negative = inhibition of binding), % at 10 µM; MEX-5/FITC-TCR2 RNA binding, fluorescence polarization; hits give low values;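 active means inhibition past about -25% in most replicates, and total fluorescence under double the plate's negative control median, limit read from the data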;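 further: 0% = DMSO and -100% = 5 µM competing unlabeled TCR2 RNA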
Zta DNA confirm = confirmation of Epstein-Barr virus ZTA DNA binding inhibitors; 30% of 320 active; shares compounds with ZTA DNA inh; inhibition, % at 11.1 µM; AID 2361; Zta-ZRE DNA binding, fluorescence polarization;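 active means mean inhibition across triplicate runs above the hit threshold derived for the original primary screen, cut at about 33% in these data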;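 further: 0% = Zta with DMSO and 100% = wells lacking Zta protein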
EBNA1 counter = counter-screen for ZTA inhibitors: EBNA-1 DNA binding inhibition; shares compounds with ZTA DNA inh; fluorescence polarization; inhibition, % at 14.8 µM; 320 tested, under 10 active; AID 2362; call rule not given here
Numbers without * were called inactive; ? = inconclusive; · = not tested or not shown. Sampled rows, rich in hits. Any-hit rate of the full collection: about 1.7%.

SMILES	EBV gp42 inh	NS3 helicase inh	HCV core dimer	EBNA-1 inhibitor	ZTA DNA inh	MEX-5 binding	Zta DNA confirm	EBNA1 counter
CCN(CC)CCOC(=O)c1ccc(N/C=C(/C#N)c2nc(-c3ccc(OC)cc3)cs2)cc1	-101.7	-29.7	5.0	7.5	47.5*	·	22.5	-8.4
CN(CC(=O)NC(=O)NC1CCCCC1)CC(=O)Nc1ccc(OC(F)(F)F)cc1	·	·	·	·	19.3	·	·	·
CCC(C(=O)OC)n1cnc2scc(-c3ccc(C)c(C)c3)c2c1=O (stereo unspecified)	·	0.0	-3.8	-1.3	5.6	-0.1	·	·
CCOc1ccc2c(=O)c(Oc3ccccc3)c(C)oc2c1	-25.8	-7.1	13.2	-15.6	139.1*	-0.3	-5.5	-10.0
CNC(=O)/C(C#N)=c1\s/c(=C/C(=O)OC)c(=O)n1-c1ccccc1	-10.6	8.3	-5.5	0.0	3.4	1.0	·	·
Cn1c(SCC(=O)N2CCN(c3ccccc3)CC2)nnc1-c1ccncc1	-19.9	-2.9	-0.9	-8.8	37.8*	0.4	-0.9	3.5
C#CCOCCOCCOCCNc1nc(N2CCN(C(=O)CCCCCCCCCCNC(=O)Cn3cc(CCCCCN)nn3)CC2)nc(N2CCN(C(=O)CCCCCCCCCCNC(=O)[C@H]([C@@H](C)CC)n3cc(CCCCCN)nn3)CC2)n1	·	·	16.3	4.3	83.1*	·	34.7*	-5.3
COc1cc(/C=C(\CC(=O)O)c2nc3ccccc3s2)cc(OC)c1O	-13.3	4.2	-1.6	-1.5	-15.6	0.2	·	·
COc1cc(C(=O)OC(C)c2ccc(F)cc2)ccc1OCC(=O)N1CCOCC1 (stereo unspecified)	·	·	·	·	-2.7	·	·	·
COc1ccc(CNC(=O)CN(C(=O)c2snc(C(N)=O)c2N)c2ccc(OC)c(OC)c2)cc1	·	8.7	-15.0	3.5	-10.9	0.4	·	·
Cc1cc(C)n2[nH]c(=O)c(N=Nc3ccc(S(N)(=O)=O)cc3)c2n1	-7.7	0.8	-12.1	-8.9	-13.3	?	·	·
CCC(C(=O)O)n1cnc2scc(-c3ccc(C)c(C)c3)c2c1=O (stereo unspecified)	·	11.8	7.6	1.2	117.3*	-0.7	5.7	13.1
C#CCOCCOCCOCCNc1nc(N2CCN(C(=O)CCCCCCCCCCNC(=O)[C@H](CCCCN)n3cc(CCO)nn3)CC2)nc(N2CCN(C(=O)CCCCCCCCCCNC(=O)[C@H](CCCN=C(N)N)n3cc(C[C@@H](C)CC)nn3)CC2)n1	·	·	4.8	5.3	36.0*	·	64.5*	-3.9
O=S(=O)(c1cccs1)N1CN(Cc2ccccc2)c2nc3ccccc3nc21	-2.7	-2.0	6.6	3.7	-1.7	0.5	·	·
CN(C)c1ccc(N=C/C=C2\N(C)c3ccccc3C2(C)C)cc1	-73.3	27.7	-34.0	6.0	163.1*	2.9	2.4	-2.0
N/C(=N\OC(=O)COc1ccc(Br)cc1Cl)c1ccccn1	-6.3	-5.9	-1.7	-13.3	73.7*	-1.4	5.6	-10.1
COc1cc(C(=O)OCc2cccc(OC)c2OC)ccc1OCC(=O)N1CCOCC1	·	·	·	·	9.0	·	·	·
C#CCOCCOCCOCCNc1nc(N2CCN(C(=O)CCCCCCCCCCNC(=O)Cn3cc(CCCCCN)nn3)CC2)nc(N2CCN(C(=O)CCCCCCCCCCNC(=O)[C@H](CO)n3cc(CCCCCN)nn3)CC2)n1	·	·	-13.0	6.5	50.4*	·	36.5*	-8.7
Cc1ccc2nc(Cl)c(C3CC(c4ccco4)=NN3C(=O)CCCC(=O)O)cc2c1 (stereo unspecified)	-1.1	1.8	4.9	3.5	3.0	-2.1	·	·
COC(=O)c1ccc(N/C=C\C(=O)c2ccc3c(c2)OCO3)cc1	-21.4	-3.2	-31.4	-0.4	3.8	-3.0	·	·
CC(C)[C@@]1(c2ccc(Cl)cc2)ON(c2ccccc2C(F)(F)F)C1=O	·	·	·	·	-6.4	·	·	·
Cc1c(C)n(Cc2ccccc2)c2ncnc(NN)c12	·	-25.6	-6.5	12.8	39.4*	4.6	-2.1	-0.1
COc1cc(OC)cc(-c2c(C#Cc3ccsc3)c3cc(-c4ccc(C(N)=O)cc4)ccc3n2C)c1	·	·	·	·	39.6*	·	21.7	25.0
Cc1ccccc1NC1=C/C(=N\S(=O)(=O)c2cccs2)c2ccccc2C1=O	-15.7	0.7	7.7	7.7	15.0	1.7	·	·
O=C(Nc1ccc(N2CCCC2)cc1)C(Cl)c1ccccc1 (stereo unspecified)	-10.1	4.2	-2.8	27.2	49.2*	3.1	70.2*	36.4*
SMILES	EBV gp42 inh	NS3 helicase inh	HCV core dimer	EBNA-1 inhibitor	ZTA DNA inh	MEX-5 binding	Zta DNA confirm	EBNA1 counter
Cc1cc(/C=c2\sc3nc4ccccc4n3c2=O)c(C)n1-c1ccc(C(=O)O)cc1	7.0	16.9	·	·	·	0.2	·	·
O=C(CC(=O)c1ccccc1)Nc1cccnc1Cl	-30.2	-19.0	7.1	-2.7	12.8	0.9	·	·
COc1cc(O)c2c(c1)OC(c1ccc(O)cc1)CC2=O (stereo unspecified)	-11.9	10.4	2.9	-4.9	34.5*	-1.0	15.6	-8.2
OC(Cn1cnnc1)c1ccccc1 (stereo unspecified)	·	3.5	-1.5	-3.8	52.6*	-0.4	0.8	-1.6
COc1ccc(C(NC(C)=O)c2cc(Cl)c3cccnc3c2O)cc1OC (stereo unspecified)	-14.3	4.5	0.7	10.3	-10.5	0.4	·	·
O=C1/C(=C/c2ccc(O)cc2)SC(=S)N1Cc1cccnc1	-1.6	1.3	7.1	-10.7	77.1*	0.0	7.3	-2.0
C#CCOCCOCCOCCNc1nc(N2CCN(C(=O)CCCCCCCCCCNC(=O)[C@H](CCCCN)n3cc(CCCC(=O)O)nn3)CC2)nc(N2CCN(C(=O)CCCCCCCCCCNC(=O)[C@H](CCCN=C(N)N)n3cc(C[C@@H](C)CC)nn3)CC2)n1	·	·	-17.9	9.1	48.5*	10.3	-1.7	-11.4
O=C(N/N=C/C=C/c1ccccc1[N+](=O)[O-])c1cccs1	-2.5	-1.7	-3.1	-1.6	3.7	-0.7	·	·
Nc1nn2c(-c3ccccc3)cc(=O)[nH]c2c1N=Nc1ccc(O)cc1	47.3	11.3	-43.1	-5.2	-19.6	-2.6	·	·
CCOC(=O)Cc1csc(NC(=O)COc2ccccc2OCC)n1	-0.9	8.0	-1.1	-9.4	47.7*	-1.3	-4.5	-10.0
COc1ccccc1-c1nnc(C2CCN(S(=O)(=O)c3ccccc3[N+](=O)[O-])CC2)o1	·	-8.3	-0.5	7.9	-5.8	1.0	·	·
C#CCOCCOCCOCCNc1nc(N2CCOCC2)nc(N2CCN(C(=O)CCCCCCCCCCNC(=O)[C@H](CO)n3cc(CCCCCN)nn3)CC2)n1	·	·	-28.0	16.1	23.8	·	·	·
CCn1cc(CNC(=O)c2cccc([N+](=O)[O-])c2)c(C)n1	-15.4	11.4	-7.0	-1.9	-2.2	0.7	·	·
CC(C)Oc1ccc(CCNC(=O)CC2C(=O)NCCN2C)cc1 (stereo unspecified)	-7.2	-25.8	-0.5	-14.7	52.0*	-0.5	9.5	5.2
O=C1CC(c2ccc(Cl)cc2)c2c(O)cc(O)cc2O1 (stereo unspecified)	·	-6.1	9.3	-0.1	-10.8	2.4	·	·
O=C(Nc1ccccc1Sc1ccccc1)c1ccccc1F	·	8.9	1.3	-6.8	37.5*	-0.4	-2.5	-4.9
CN(C)c1ccc(N/C=C/C(=O)c2ccccc2)cc1	-60.6	32.3	-14.3	10.0	64.1*	·	13.3	10.6
